In article PMC8427777 (ACS Omega, 2021):
Entries after “also recorded” stand apart in the source; their conditions may differ. Read-outs that look alike come from different tables or passages of the source. acyl = not defined here

Tests used:
C5a = assay: Effect of prednisone on SR3–C5a interaction by CD; type: binding, human; conditions: 0.5 μM PDN, 0.35 μM SR3, 0.1 μM C5a, PBS, 25 °C; preliminary
recombinant human C5a [1] = biological target: T1, recombinant human C5a (Homo sapiens, UniProt P01031); assay: Two-site CD study: ECL2 peptide; type: binding
T1 sequence (P01031 678-751 limits assumed): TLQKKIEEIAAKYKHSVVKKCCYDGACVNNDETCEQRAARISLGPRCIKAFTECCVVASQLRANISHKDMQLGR
Summary of the method: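 Two-site CD: 0.1 μM recombinant human C5a was preincubated with 0.5 μM NT-peptide, then titrated with 0–1 μM ECL2 peptide. Far-UV CD was run at 25°C in 1× PBS (pH ∼ 7.4), with at least three scans (1 s time constant, 1 nm step). Each sample was prepared and read separately, and the signal of the corresponding free peptides was subtracted.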

recombinant human C5a [2] = biological target: T1, recombinant human C5a; assay: Two-site fluorescence study: ECL2 peptide; type: binding; conditions: 0.5–1 μM SR1
Summary of the method: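 Two-site fluorescence: 0.1 μM C5a was preincubated with 0.5 μM NT-peptide and titrated with 0–1 μM ECL2 peptide. Readings were taken in 1× PBS (pH ∼ 7.4) at 25°C, with excitation at 278–280 nm, emission at 290–450 nm and 5 nm slits. Three scans were averaged and the free-peptide signal was subtracted.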

[3] = up to 100 μM, in solution; ref not given ("has been reported"); cited from earlier work
recombinant human C5a [4] = biological target: T1, recombinant human C5a; assay: CD titration of NT-peptides against recombinant human C5a; type: binding
Summary of the method: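 Far-UV CD at 25°C in filtered, degassed 1× PBS (pH ∼ 7.4). Recombinant human C5a was held at 0.1 μM and NT-peptides (native Met1-Lys28 sequence or mutants) at 0–1 μM. Samples were incubated ≥1 h at 4°C, each prepared and read separately, with at least three scans (1 s time constant, 1 nm step). Free-peptide signal was subtracted, and data were converted to mean residue ellipticity, normalized and fitted by nonlinear regression for affinity.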

[5] = Conformational analysis of free peptides by CD; type: physicochemical; conditions: 1 μM, PBS pH ∼7.4, 25 °C; compared with SR3
[6] = Intrinsic tyrosine fluorescence of free peptides; type: physicochemical; conditions: at the working concentrations, 1× PBS pH ∼ 7.4, 25 °C
C5aR1 = conditions: cited from earlier work
recombinant human C5a [7] = biological target: T2, recombinant human C5a (human, UniProt P01031 678-751); assay: circular dichroism titration + other fluorescence titration
T2 sequence (looked up): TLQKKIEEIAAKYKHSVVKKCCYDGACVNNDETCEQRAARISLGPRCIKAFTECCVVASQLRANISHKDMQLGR

COVID-19 = conditions: anti-C5a antibody; cited from earlier work
recombinant human C5a [8] = biological target: T2, recombinant human C5a; assay: circular dichroism titration + other fluorescence titration; remark: listed apart in the source

Molecule: C[C@]12C=CC(=O)C=C1CC[C@@H]1[C@@H]2C(=O)C[C@@]2(C)[C@H]1CC[C@]2(O)C(=O)CO [PDN, prednisone]
- response of PDN-preincubated C5a to SR3 compared to free C5a (C5a): comparatively weaker response

Molecule: SR1: native ECL2 sequence of C5aR1 (Tyr174-Arg198), acylated and amidated, carrying Cys188/Ser mutation (acyl-YRVVREEYFPPKVLSGVDYSHDKRR-NH2; reading uncertain)
- CD response, C5a preincubated with SR3, 0.5 μM SR1 (recombinant human C5a [1]; 0.1 μM C5a + 0.5 μM SR3, PBS, 25 °C, 0.5 μM SR1): substantially enhanced the CD signal
- CD response, C5a preincubated with SR3, 1 μM SR1 (vs 0.5 μM) (recombinant human C5a [1]; 0.1 μM C5a + 0.5 μM SR3, PBS, 25 °C, 1 μM SR1): did not change further
- CD response, C5a preincubated with SR4 (recombinant human C5a [1]; 0.1 μM C5a + 0.5 μM SR4, compared to the C5a–SR3/C5a–SR5 system): relatively strong conformational response
- fluorescence response, C5a preincubated with SR3 or SR5 (recombinant human C5a [2]; 0.1 μM C5a + 0.5 μM SR3 or SR5): consistent with the observation made in the CD; also recorded: modest change in fluorescence intensity
- fluorescence response, C5a preincubated with SR4 (recombinant human C5a [2]; 0.1 μM C5a + 0.5 μM SR4): quenched appreciably
- CD signature of free ECL2 peptide [3]: twisted short-stranded β-hairpin-like conformation

Molecule: SR4 (MASFNYTTPAYGHYAAKATLDLNTPVAK)
- change of CD signal / conformation of C5a (recombinant human C5a [4]; 0.1 μM C5a, 0-1 μM peptide, PBS pH ∼ 7.4, 25 °C): robust conformational alteration
- binding affinity toward C5a in words (recombinant human C5a [4]; CD and fluorescence titration studies taken together (A1 and A2)): could not be obtained reliably; also recorded: did not demonstrate a quantifiable binding affinity
- effect of alanine mutations on conformational ordering [5]: can potentially affect the overall conformational ordering
- intrinsic fluorescence [6]: very negligible

B1: C5a: cationic proinflammatory glycoprotein, complement anaphylatoxin; ligand of C5aR1 (protein)
chain: TLQKKIEEIAAKYKHSVVKKCCYDGACVNNDETCEQRAARISLGPRCIKAFTECCVVASQLRANISHKDMQLGR
- potency toward C5aR1 (C5aR1): nanomolar to picomolar potency
- potency toward C5aR1 (C5aR1; native-like conditions): picomolar–nanomolar potency

Molecule: MDSFNYTTPDYGHYDDKDTLDLNTPVDK (peptide, UniProt P21730 1-28, looked up) [SR3, native NT-peptide of C5aR1 (Met1-Lys28)]
- Kd (recombinant human C5a [7]): 0.126 to 0.193 µM

B2: Vilobelimab: anti-C5a antibody (antibody, chains of the INN, looked up, V domains shown)
VH: QVQLQQSGPQLVRPGTSVKISCKASGYSFTTFWMDWVKQRPGQGLEWIGRIDPSDSESRLDQRFKDRATLTVDKSSSTVYMQLSSPTSEDSAVYYCARGNDGYYGFAYWGQGTLVTVSS
VL: DIVLTQSPASLAVSLGQRATISCKASQSVDYDGDSYMKWYQQKPGQPPKLLIYAASNLQSGIPARFSGSGSGTDFTLNIHPVEEEDAATYYCQQSNEDPYTFGGGTKLEIK
- outcome in COVID-19 treatment (COVID-19): favorable outcome

Molecule: acyl-YRVVREEYFPPKVLSGVDYSHDKRR-NH2 (peptide, UniProt P21730 174-198, looked up, reading uncertain) [SR1, ECL2 peptide of C5aR1 (Tyr174-Arg198)]
- binding result (recombinant human C5a [8]): binds

Molecule: MDSFNATTPDAGHADDKDTLDLNTPVDK (peptide, UniProt P21730 1-28, looked up) [SR5, Tyr/Ala mutant NT-peptide of C5aR1 (Met1-Lys28)]
- Kd (recombinant human C5a [7]): 0.105 to 0.123 µM
